# High-throughput results (PubChem)
# Hck Nef HTS – blocks Nef-activated human Hck kinase | P08631 | Recombinant Hck-YEEI plus Nef, Z-Lyte FRET kinase assay | inhibition, % at 20 µM | actives 0.68% (n = 220,000);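 active means Hck-Nef kinase inhibition above about 50%, limit read from the data; inactive means inhibition below that limit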;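 further: 0% = DMSO with Hck plus Nef and 100% = Hck alone without Nef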
# Runt-CBFb FRET – Runt domain-CBFb interaction inhibition. Q01196+Q13951. Cerulean-Runt/Venus-CBFb FRET ratio 530/480, 1 h. inhibition, % at 20 µM. actives 0.46% (n = 220,000);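 active means inhibition over about 50% at 20 µM in the single-dose screen, limit read from the data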;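 further: 0% = DMSO wells and 100% = excess unlabeled CBFb competitor control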
# Target sequence (Q01196 whole entry, looked up, the tested form may be a part): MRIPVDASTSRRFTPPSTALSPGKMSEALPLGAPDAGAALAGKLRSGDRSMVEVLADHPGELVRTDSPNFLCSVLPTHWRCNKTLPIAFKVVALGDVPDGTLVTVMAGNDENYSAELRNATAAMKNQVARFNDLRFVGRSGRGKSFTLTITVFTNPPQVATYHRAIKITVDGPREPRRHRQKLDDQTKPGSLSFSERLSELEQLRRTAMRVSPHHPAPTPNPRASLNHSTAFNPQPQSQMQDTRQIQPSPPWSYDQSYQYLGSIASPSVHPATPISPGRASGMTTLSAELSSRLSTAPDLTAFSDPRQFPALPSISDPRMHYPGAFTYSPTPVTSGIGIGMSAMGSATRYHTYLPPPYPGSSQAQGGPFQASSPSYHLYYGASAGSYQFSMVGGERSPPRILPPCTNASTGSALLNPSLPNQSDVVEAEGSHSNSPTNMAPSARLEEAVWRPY
# Target sequence (Q13951 whole entry, looked up, the tested form may be a part): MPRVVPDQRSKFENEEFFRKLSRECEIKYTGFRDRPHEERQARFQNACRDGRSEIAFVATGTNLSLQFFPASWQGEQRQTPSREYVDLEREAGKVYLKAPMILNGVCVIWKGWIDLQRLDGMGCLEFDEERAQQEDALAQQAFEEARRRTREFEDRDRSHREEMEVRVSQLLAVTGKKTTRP
#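 Doses: 20 µM compound in 1% DMSO | Material: Cerulean-labeled Runt domain protein | Amount: Each fluorescent fusion protein 100 nM | Schedule: Two 1 h room-temperature incubations shielded from light | Measured by: FRET fluorescence | Evaluation: Loss of energy transfer signal | Controls: Unlabeled CBFb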
# Runt-SMMHC FRET – blocks binding of human RUNX1 Runt domain to CBFb-SMMHC; Q01196+Q13951; Cerulean-Runt/Venus-CBFb-SMMHC FRET ratio 530/480, 1 h; inhibition, % at 20 µM; actives 0.74% (n = 220,000); AID 1434;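 active means mean inhibition across duplicate retests at 20 µM reaching about 50%, limit read from the data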;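 further: 0% = DMSO wells and 100% = wells with excess untagged CBFb-SMMHC; inhibitors lower the FRET ratio by blocking Runt binding to CBFb-SMMHC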
# RanGTP-Impb inh – inhibitors of RanGTP-importin-beta interaction, primary screen, biochemical, FRET, CFP-Ran, YFP-importin-beta, homogeneous; cell-free CFP-Ran/YFP-importin-beta FRET ratio; inhibition, % (concentration not given with the values); actives 1.1% (n = 300,000); AID 2216;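 active means more than half of the replicate wells show a fall in the fluorescence ratio signal beyond about 16%, limit read from the data, passing the limit was not always enough; inconclusive means exactly half of the replicate wells pass the set limit; inactive means fewer than half of replicates pass the limit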;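 further: 0% = DMSO wells and 100% = Ran loaded with GDP instead of GTP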
# YIC counter – counter-screen: alters YIC FRET probe signal | shares compounds with RanGTP-Impb inh | Purified YIC probe, intramolecular FRET ratio YFP/CFP | IC50, µM | actives 40% (n = 1,000);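 active means fitted half-maximal inhibitory concentration no more than tenfold above the top dose tested; inconclusive means flat fit with 30 to 70% activity, or poor fit; inactive means half-maximal concentration beyond tenfold above the top dose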
# Starred values were filed as active, the others as inactive; u = inconclusive; x = no result given. Hits are enriched below; roughly 1.7% of the tested compounds scored in any of these assays.
SMILES,Hck Nef HTS,Runt-CBFb FRET,Runt-SMMHC FRET,RanGTP-Impb inh,YIC counter
CCC(C)[C@H](NC(=O)Nc1ccccc1F)C(=O)OC (some centres undefined),10,-1,-1,-4,x
COc1ccc(C2c3c(ncn(Cc4ccco4)c3=N)Oc3ccc4ccccc4c32)cc1 (centres undefined),4,1,0,71*,>50
O=C(C1CCCCC1)N1CC(=O)N2CCc3ccccc3C2C1 (centres undefined),-1,0,3,21*,>50
Cc1ccc(C(=O)Nc2nnc(SCC(=O)N3CCCc4ccccc43)s2)cc1,2,1,1,39*,>50
O=C(CSc1ccc2nnc(CCNC(=O)c3ccccc3)n2n1)NCc1ccc(F)cc1,x,x,x,3,x
CCc1nnc(NC(=O)CCC(=O)NCCc2ccccc2)s1,x,x,x,10,x
COc1ccc(-c2cc(C)no2)cc1S(=O)(=O)N1CCN(C(=O)c2ccco2)CC1,x,x,x,0,x
COc1ccccc1NC(=O)C1CC(C)OC1=O (centres undefined),x,x,x,1,x
Oc1ccc(-c2[nH]ncc2-c2cccc3cccnc23)c(O)c1,0,0,2,17*,>50
CCOC(=O)CNc1ncc([N+](=O)[O-])cc1C#N,0,2,-1,20*,>50
COc1ccc(N=Cc2cc(Cc3ccccc3Cl)cc([N+](=O)[O-])c2O)cc1OC,25,-6,-15,16*,>50
COc1ccccc1/C=C/C(=O)NCC(=O)N=Nc1c(O)[nH]c2ccccc12,x,x,x,7,x
CCOC(=O)c1c(-c2ccc(C)cc2)csc1NC(=O)CCSc1nnc2ccccn12,6,-6,3,2,x
CSc1nc(-c2ccc(N(C)C)cc2)c(C#N)c(=O)n1C,-45,48,85*,17*,9.4*
COc1ccc2c(c1)CC1c3c(cc4c(c3-2)OCO4)CC[N+]1(C)[O-] (centres undefined),27,3,-2,-5,x
COc1ccc(CNC(=O)C2=CC(c3ccc(OC)cc3)=NS(=O)(=O)N2C)cc1,x,x,x,2,x
Cc1ccc(C(=O)NCc2ccco2)cc1S(=O)(=O)N1CCOCC1,1,x,-11,25*,>50
CC(C)Oc1ccc2c3c(c(=O)oc2c1)CCC3,2,-3,0,3,x
C=CCN1C=CC(=CC=C(C#N)C#N)C=C1,-4,-26,-50,21*,17*
O=C(CC1SC(=NCC2CCCO2)NC1=O)Nc1cc([N+](=O)[O-])ccc1Cl (centres undefined),-30,1,0,-1,x
Cc1ccc2cc(CN(CC3CCCO3)C(=S)Nc3ccccc3)c(=O)[nH]c2c1C (centres undefined),1,0,1,18*,>50
OCCNc1c2ccccc2nc2ccccc12,34,109*,116*,40*,4.9*
CCOC(=O)C1(CCc2ccccc2)CCN(Cc2ccccn2)CC1,-1,2,0,17*,>50
CCCCn1c(N)c(N(CCOC)C(=O)CN2c3ccccc3CC2C)c(=O)[nH]c1=O (centres undefined),17,33,31,38*,>50
CCC(=O)c1ccc(OCC(=O)OCC(=O)N2CCCc3ccccc32)cc1,x,x,x,1,x
SMILES,Hck Nef HTS,Runt-CBFb FRET,Runt-SMMHC FRET,RanGTP-Impb inh,YIC counter
Cc1cc(C(=O)N/N=C2\CC(=O)CC(C)(C)C2)c2ccccc2n1,3,-3,-3,-2,x
CCN1C(=S)SC(=O)C1=C1C=C(C)N(Cc2ccco2)C(C)=C1,-1,7,47,37*,11*
COc1cc(C2C3=C(CCCC3=O)Nc3[nH]n(-c4ccccc4)c(=O)c32)ccc1OC(C)=O (centres undefined),29,-2,2,3,x
CC(C)CCN(C(=O)Nc1ccc(Cl)cc1)C1CCN(C(C)C)CC1,30,1,-4,-2,x
COC(=O)Cn1c(=O)c2c(nc3n2CCCN3CCc2ccccc2)n(C)c1=O,x,x,x,25*,>50
COc1ccc2c(c1OC)C(=O)N(c1ccc(C)cc1)C2=O,13,1,0,5,x
CCCn1c(O)c(C=Nc2ccccc2)sc1=S,12,21,49,27*,12*
S=C1NC2=C(CCCC2=C2SCCCS2)C(c2ccccc2)N1 (centres undefined),-7,-6,-4,-2,x
O=C(Cc1cccs1)NC(Cc1c[nH]c2ccccc12)C(=O)O (centres undefined),x,x,x,1,x
Cc1ccc(SC/C(O)=C(\C#N)c2nc3ccccc3s2)cc1,6,2,-2,-6,x
COc1cccc(NC(=O)C2CCN(S(=O)(=O)c3ccc4[nH]c(=O)ccc4c3)CC2)c1,x,x,x,2,x
COC(=O)c1ccc2nc(NC(=O)C(C)(C)C)sc2c1,12,-2,0,20*,>50
COc1ccc(OC)c(/C=C2\SC(=S)N(NS(=O)(=O)c3ccccc3)C2=O)c1,x,x,x,-6,x
NNc1nc2sc3c(c2c(=O)n1C1CCCCC1)CCN(Cc1ccccc1)C3,0,74*,54*,28*,0.92*
Cc1ccc(N2CC(=O)N(NC(=O)c3sc4nc(C)cc(C)c4c3N)CC2=O)cc1,21,6,8,20*,>50
Cc1cc(N2C(=O)C(O)=C(C(=O)c3cc4ccccc4o3)C2c2cccc(Cl)c2)no1 (centres undefined),x,x,x,25*,7.4*
COc1ccc(-c2csc3ncnc(N4CCN(c5ccc(OC)cc5)CC4)c23)cc1,x,x,x,22*,>50
CCC(=O)Nc1cccc(NC(=S)NC(=O)c2cccs2)c1,3,0,8,25*,>50
CCCCC1=CC2=CC(=O)C(C)(OC(=O)CCC(=O)OC)C(=O)C2=CO1 (centres undefined),x,x,x,-13,x
COc1ccccc1CCNC(=O)C1CCC(=O)N(C2CCCCCC2)C1 (centres undefined),x,x,x,-2,x
CCCn1cnc2cc(NCc3ccc(Br)cc3)ccc21,x,x,x,19*,>50
COc1ccc(/C=C2\SC(=S)N(CC(=O)OCC(=O)Nc3ccc(C)cc3Cl)C2=O)cc1,9,-12,-31,18*,>50
O=C(Nc1ccc2c(c1)CN(Cc1ccc(CO)o1)CC2)c1ccc(C(F)(F)F)cc1,x,x,x,8,x
CC1(C)CC(=O)C=C(Nc2ccccc2O)C1,3,0,0,16*,>50
Cc1ccc(NC(=O)C2CCN(S(=O)(=O)c3ccc(N4CCCC4=O)cc3)CC2)cc1Cl,x,x,x,-3,x
SMILES,Hck Nef HTS,Runt-CBFb FRET,Runt-SMMHC FRET,RanGTP-Impb inh,YIC counter
O=[N+]([O-])c1cc(CN2CCCC2)ccc1Sc1ccc(Cl)cc1,9,-1,1,19*,>50
COCCCn1c(C(=O)NCCC2=CCCCC2)cc2c(=O)n3cccc(C)c3nc21,x,x,x,-2,x
Cc1ccc2[nH]c3c(c2c1)CCNC3=O,9,1,0,3,x
O=[N+]([O-])c1ccc(Nc2c3ccccc3nc3ccccc23)cc1,22,48,23,25*,>50
COc1cc2c(cc1OC)C(c1ccccc1[N+](=O)[O-])N(C(C)=O)CC2 (centres undefined),x,x,x,4,x
Brc1ccc2[nH]c3c(c2c1)CCC3,4,4,2,0,x
O=c1cc(N2CCC(Cc3ccccc3)CC2)[nH]c(=O)n1C1CCCCC1,0,-5,1,22*,>50
O=C(Nc1cccc(-c2nc3ccccc3s2)c1)c1cccs1,2,0,4,25*,>50
